We go through four molecules from publication PMC3993885 (Journal of Natural Products, 2014).

One may read the IC50 as the concentration at which inhibition is half-maximal.

The test system of data set [1] is TNF-α-induced NF-κB activity. The class given is cell-based, human. The conditions noted are these: at 50 μM; TNF-α 2 ng/mL, 6 h.
The subject of a further data set is HEK293 cell line. The experiment in a line: Cytotoxicity / survival in HEK293 cells, same conditions as the NF-κB assay. The class given is cell-based, human.
A short description of data set [2]: Chemical stability of 2 monitored by 1H and 13C NMR. The class given is physicochemical. The conditions noted are these: in DMSO-d6 at room temperature (20 °C), after a month. In short, it runs like this:
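1D 1H and 13C spectra were recorded at 400 MHz or 500 MHz. Conversion was judged from a second set of NMR signals assigned to the C-8′ dehydration product.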

For the next data set, the system named is dicotyledons. The conditions noted are these: cited from earlier work.
Another data set relates to Xanthomonas oryzae. The conditions noted are these: cited from earlier work.

In data set [1], “9′-deoxy-8′,8′-dihydroxyherbicidin B [Compound 2]” came in with an NF-κB % inhibition of 96.2 ± 4.9%. In the data set with HEK293 cell line (% survival at a concentration of 50 μM), this molecule yielded an NF-κB % survival of 45.1 ± 5.7%. In the data set with HEK293 cell line (read-out: HEK293 cell line cytotoxicity IC50, same conditions as the NF-κB assay), the IC50 was found to be 13.7 ± 3.3 µM. In addition, the “conversion of 2 to 2a (dehydration at C-8′)” value in data set [2] is recorded as about 70%.
On to `C/C=C(\CO)C(=O)O[C@H]1[C@H](O)[C@@H](C(=O)OC)O[C@@H]2C[C@H]3O[C@@H](n4cnc5c(N)ncnc54)[C@H](OC)[C@H]3O[C@]21O` [Compound 4, Herbicidin A], for which, in the data set with dicotyledons, the herbicidal activity result was “herbicidal” and the toxicity toward dicotyledons result was “selectively toxic”. Also, the “growth inhibition of Xanthomonas oryzae” value with Xanthomonas oryzae is “significantly inhibited the growth”.
In the case of `COC(=O)[C@H]1O[C@@H]2C[C@H]3O[C@@H](n4cnc5c(N)ncnc54)[C@H](OC)[C@H]3O[C@@]2(O)[C@@H](O)[C@@H]1O` [Compound 5, Herbicidin B], in the data set with dicotyledons, the herbicidal activity result is “herbicidal” and the toxicity toward dicotyledons result is “selectively toxic”. Besides, the “growth inhibition of Xanthomonas oryzae” value in the data set with Xanthomonas oryzae is listed as “significantly inhibited the growth”.
Consider aureonucleomycin [Compound 9], for which, in the data set with dicotyledons, the herbicidal activity entry is “herbicidal” and the toxicity toward dicotyledons entry was “selectively toxic”. Besides, the “growth inhibition of Xanthomonas oryzae” value in the data set on Xanthomonas oryzae is recorded as “significantly inhibited the growth”.
